High-throughput results (PubChem BioAssay)
ABCG2 inh = human ABCG2 inhibition, ABCB1 as counter-screen. Q9UNQ0. IgMXP3 cells, JC-1 efflux, flow cytometry. inhibition, % at 6.6 µM. 190,000 compounds, 0.1% hits;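 active = inhibition above 80%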;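 note: 0% = DMSO and 100% = nicardipine control wells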
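System: two drug-resistant human cell lines, ABCG2 and ABCB1; controls: nicardipine high and DMSO low controls; times: 10 min exposure at 25 °C with rotation, no wash; detection: flow cytometry of retained JC-1 fluorescence; read-out basis: percent efflux inhibition, scaled nicardipine 100% to DMSO 0%; doses: one concentration, 6.6 µM final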
L major viab = Leishmania major promastigote growth inhibition. AID 1063. 200,000 compounds, 9% hits. inhibition, % at 10 µM. Leishmania major promastigotes, resazurin fluorescence viability; in the data active = inhibition above about 50%;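 note: promastigotes grown with compound for 44 hours at 28 °C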
RAM network inh = inhibitors of the yeast RAM network | S. cerevisiae dse1pr::URA3 reporter, 5-FOA growth OD615, 2 d; analog-sensitive cbk1-as2 kinase mutant strain | 190,000 compounds, 1.8% hits | inhibition, % at 50 µM;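 active = inhibition above a set limit, 3 SD over mean compound inhibition, cut at about 8.4% in these data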;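 note: 0% = DMSO-only wells with no growth and 100% = 10 µM 1-NA-PP1 full growth; inhibition rescues growth on 5-FOA so higher OD means more RAM inhibition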
WT yeast gro inh = growth inhibition of WT yeast, mitochondrial fusion screen | AID 1362 | mitochondrial fusion phenotypic screen, WT strain | 190,000 compounds, 2.1% hits | inhibition, % at 10 µM; in the data active = inhibition above about 58%; tested in S. cerevisiae
ABCB1 block = human ABCB1 inhibition, ABCG2 as counter-screen; P08183; CCRF-Adr cells, JC-1 efflux, flow cytometry; inhibition, % at 6.6 µM; 190,000 compounds, 0.067% hits; in the data active = inhibition above about 40%;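 note: 0% = vehicle and 100% = reference inhibitor; higher value means more JC-1 retained so stronger ABCB1 efflux block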
The depositor's hits bear a star; / = no result shown; + = active, no number. An excerpt weighted towards active compounds, which were near 12% of everything screened.

SMILES	ABCG2 inh	L major viab	RAM network inh	WT yeast gro inh	ABCB1 block
C=CCc1cc(C(=O)N2CCCCC2)ccc1O	-1	6	2	10	0
OCc1cn(-c2ccccc2)nc1-c1cccnc1	18	-2	1	-18	1
CCC(=O)N1CCN(c2ccc(NC(=O)c3ccc([N+](=O)[O-])o3)cc2Cl)CC1	12	101*	-1	66*	1
Cn1c(SCC(=O)NCCc2ccccc2)nc2c([nH]c3ccccc32)c1=O	6	93*	5	-1	0
CCCCCOC(=O)c1c(N)n(CCOC)c2nc3ccccc3nc12	1	100*	1	1	0
Cc1ccc(NC(=O)CN2C(=O)NC(C)(c3ccc(Cl)cc3)C2=O)cc1S(=O)(=O)N1CCOCC1 (stereo not given)	-9	56*	4	-12	0
COc1ccc(-c2nc3c(c(=O)[nH]c(=O)n3Cc3ccccc3)n2Cc2ccccc2)cc1	2	99*	4	39	1
C#CCSc1ncc(S(=O)(=O)c2ccccc2)c(=O)[nH]1	1	-6	1	-4	0
Cc1csc(N(C(=O)CCNC(=O)c2ccc([N+](=O)[O-])cc2)c2ccccc2)n1	22	64*	0	-16	8
C=CCn1c(=N)n(CC(O)COc2ccccc2OC)c2ccccc21 (stereo not given)	2	39	0	11	0
O=C(c1cc(C2CC2)nc2ccc(Br)cc12)N1N=C(C(F)F)CC1(O)C(F)F (stereo not given)	13	13	2	74*	0
COc1ccc(CN2CCCC(C(=O)c3cccc(C(F)(F)F)c3)C2)cc1O (stereo not given)	4	84*	3	22	2
CCOc1ccc2[nH]c(=O)c(CN(Cc3ccco3)Cc3nnnn3Cc3ccccc3)cc2c1	1	22	3	-2	1
O=[N+]([O-])c1ccc(/C=N/n2cnc3ccccc32)s1	4	100*	1	53	0
COc1cc(/C=C2/C(=O)c3cccc([N+](=O)[O-])c3C2=O)c(Br)cc1O	-12	100*	1	2	-1
N=c1c(C(=O)NCc2ccc(F)cc2)cc2c(=O)n3ccccc3nc2n1CCCN1CCOCC1	42	60*	1	-10	1
CSc1ccc(/C=C(/NC(=O)c2ccc(C)cc2)C(=O)Nc2cccc(C)c2)cc1	-12	63*	3	8	0
CC1(C(=O)NCC2CCCO2)Oc2cccnc2NC1=O (stereo not given)	2	9	-1	8	0
COc1cccc(NC(=O)CSc2ncnc3c2cnn3Cc2ccccc2)c1	10	0	8.4*	15	2
Fc1ccc(CN2CCCCCCC2)cc1	-7	46	0	-12	-1
CCOC(=O)C(NC(=O)CC)C(O)c1cccc([N+](=O)[O-])c1 (stereo not given)	0	-6	2	-11	0
CCOC(=O)C1(CC2CCCCO2)CCN(Cc2cc3ccccc3[nH]2)CC1 (stereo not given)	0	67*	-1	3	1
C=CCN=c1scc(-c2ccc(F)cc2)n1/N=C/c1ccccn1	0	9	1	39	0
CCNc1nc(-c2ccc(OC(F)F)cc2)c(C)s1	1	14	0	35	0
CCCC(=O)NNc1c2ccccc2nc2ccccc12	39	29	2	52	0
SMILES	ABCG2 inh	L major viab	RAM network inh	WT yeast gro inh	ABCB1 block
CC(C)CC(C(=O)OCC(=O)c1c(N)n(C)c(=O)n(C)c1=O)N1C(=O)c2ccccc2C1=O (stereo not given)	7	57*	2	4	0
COc1ccc(Cc2nnc(NC(=O)c3cccc([N+](=O)[O-])c3)s2)cc1	3	-7	2	4	0
CC(OC(=O)CCc1nc2ccccc2c(=O)[nH]1)C(=O)NC1CCCC1 (stereo not given)	4	-4	0	-13	0
O=C(O)CCC(=O)Nc1ccc(Cc2ccc(NC(=O)CCC(=O)O)c(O)c2)cc1O	1	-6	2	8	0
COc1ccc(-c2cc(C(F)(F)F)nc(SCCC(=O)NCc3ccccc3)n2)cc1	6	0	9.6*	1	1
Cc1ccc(SCC(=O)Nc2ccc(-c3nc4ccccc4[nH]3)cc2)cc1	2	2	1	16	0
O=c1[nH]c(CSc2nnc3ccccn23)nc2cc(C(F)(F)F)ccc12	0	-8	2	-3	0
Brc1ccccc1OCCCN1CCOCC1	-9	72*	1	3	-2
Cc1ccc(S(=O)(=O)N2c3ccccc3CC2C)cc1 (stereo not given)	13	12	0	-3	7
N#Cc1c(NC(=O)CCN2C(=O)c3ccccc3C2=O)oc(-c2ccccc2)c1-c1ccccc1	2	1	9.5*	1	1
CCOC(=O)C(C(=O)OCC)c1cc(Br)c2noc3c2c1C(=O)c1ccccc1-3	+	100*	7	21	156*
CC(NC(=O)c1cc(COc2c(F)cccc2F)on1)c1cnn(-c2ccccc2)c1 (stereo not given)	4	-6	4	17	1
CCCCCCc1cc2cc(-c3nnc(-c4ccccc4OC)o3)c(=O)oc2cc1O	38	45	6	33	21
CC(C)N(Cc1ccccc1)C(=S)NC1CCCCC1	5	19	-1	64*	3
Cc1ccc2cc(CN(Cc3cccs3)C(=O)c3ccco3)c3nnnn3c2c1C	9	30	5	58*	22
C=CCNC(=O)c1ccc2c(=O)n(CCCN3CCCC3=O)c(=S)[nH]c2c1	-6	-4	5	10	-2
OC1(c2ccccc2)CN(c2ccccc2)C2=[N+]1CCS2 (stereo not given)	1	9	3	-14	0
c1ccc(-c2ccccc2OCCOCCN2CCc3ccccc3C2)cc1	-1	77*	-1	44	0
Cc1ccc(C)c(S(=O)(=O)Nc2ccccc2C(=O)Nc2ccccc2N2CCOCC2)c1	-1	4	6	31	0
Cc1ccc(NC(=S)NCCN(C2CCCCC2)C2CCCC2)cc1C	0	64*	1	43	3
Cc1ccc(NC(=O)/C(=C/c2cccc([N+](=O)[O-])c2)NC(=O)C2CCCCC2)cc1	0	4	5	14	0
CC1(C(=O)OCC(=O)Nc2ccc(C(N)=O)cc2)CC1(Cl)Cl (stereo not given)	5	-2	0	-13	0
Cc1ccc(S(=O)(=O)N2CCOCC2)cc1NC(=O)CSc1nnnn1C	4	-8	0	4	1
Cc1ccc(N/C(SCc2ccccc2C)=C(/C#N)C(=O)NCc2ccco2)cc1C	-3	13	3	17	0
O=C(CSc1nnc(-c2cccnc2)n1Cc1ccco1)c1ccccc1	11	-7	0	-3	1
COc1cccc(/C=N/n2c(N)c(S(=O)(=O)c3cccs3)c3nc4ccccc4nc32)c1	2	-2	3	-1	0
O=S(=O)(Nc1cccc(-c2cn3cccnc3n2)c1)c1ccc(F)cc1	6	71*	1	1	0
COc1ccc(NC(=O)/C(C#N)=C/c2ccc(OCc3ccccc3F)cc2)cc1	2	49	1	9	1
